Compounds with a hit are over-represented: about 2.8% of the library has one in this group of screens.
PAFAH2 inh – inhibitors of human PAFAH2; inhibition, % at 3.39 µM; Q99487; 340,000 compounds, 0.99% hits; recombinant PAFAH2, FP-rhodamine activity probe, fluorescence polarization; AID 492956;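 active = inhibition above the mean over all tested compounds plus 3 SD, cut at about 30% in these data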;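 note: inhibitors block probe labeling of enzyme so polarization drops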
ASAP1 GAP inh – inhibitors of human ASAP1 ArfGAP activity. Q9ULH1. AID 624377. inhibition, % at 16.5 µM. ASAP1-stimulated ARF1 GTP hydrolysis, GDP FP detection. 360,000 compounds, 0.19% hits; in the data active = inhibition above about 25%
Target sequence (Q9ULH1 325-724 limits assumed): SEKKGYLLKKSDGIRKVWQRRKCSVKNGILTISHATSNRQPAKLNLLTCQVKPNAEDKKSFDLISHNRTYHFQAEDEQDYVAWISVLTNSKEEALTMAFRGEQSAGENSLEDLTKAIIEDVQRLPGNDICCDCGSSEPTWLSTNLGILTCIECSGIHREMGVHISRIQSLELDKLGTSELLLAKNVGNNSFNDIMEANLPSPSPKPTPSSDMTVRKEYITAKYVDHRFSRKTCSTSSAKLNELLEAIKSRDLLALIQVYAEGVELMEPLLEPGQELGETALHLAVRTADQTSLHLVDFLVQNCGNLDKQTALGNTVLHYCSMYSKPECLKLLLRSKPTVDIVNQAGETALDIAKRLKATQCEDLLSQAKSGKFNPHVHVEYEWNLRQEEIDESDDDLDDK
PAFAH1B3 FP inh – blocks human PAF acetylhydrolase 1B catalytic subunit 3 | Q15102 | 340,000 compounds, 0.28% hits | recombinant PAFAH1B3, FP-rhodamine probe, fluorescence polarization | inhibition, % at 3.39 µM;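 active = inhibition above the screen-wide average of all tested compounds plus 3 SD, cut at about 25% in these data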
Target sequence (Q15102 whole entry, looked up): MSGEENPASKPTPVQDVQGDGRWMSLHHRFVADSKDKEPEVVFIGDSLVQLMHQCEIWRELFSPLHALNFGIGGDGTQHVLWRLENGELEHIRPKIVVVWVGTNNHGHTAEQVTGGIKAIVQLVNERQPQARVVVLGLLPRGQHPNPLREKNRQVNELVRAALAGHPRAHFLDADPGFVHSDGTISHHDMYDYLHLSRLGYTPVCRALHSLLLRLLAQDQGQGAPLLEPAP
pPAFAH FP inh – pPAFAH (human) enzyme inhibition | AID 463082 | 330,000 compounds, 1.5% hits | recombinant pPAFAH, FP-rhodamine probe fluorescence polarization | inhibition, % at 3.39 µM;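 active = inhibition above the mean inhibition across the screen plus 3 SD, cut at about 25% in these data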;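 note: inhibitors block binding of the rhodamine activity-based probe so polarization drops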
ARFGAP1 inh – inhibits rat ARF GTPase activating protein 1; Q62848; 360,000 compounds, 0.26% hits; inhibition, % at 16.5 µM; Arfgap1-stimulated ARF1 GTP hydrolysis, GDP FP detection; AID 651572;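 active = inhibition above a per-plate limit, mean inhibition of low control wells plus 3 SD, cut at about 25% in these data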
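Material: truncated rat Arfgap1 GAP domain; Incubation: compound-enzyme preincubation 20 min, reaction 120 min, detection 60 min, 25 °C; Read-out: percent inhibition of Arfgap1-stimulated GTP hydrolysis; Technique: FP, GDP Alexa 633 tracer displaced from anti-GDP antibody, 620/688 nm; Controls: No-Arfgap1 wells (100%) versus DMSO full-reaction wells (0%); Replication: single well per compound.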
PAFAH1B2 inh – inhibitors of human PAFAH1B2. P68402. recombinant PAFAH1B2, FP-rhodamine activity probe, fluorescence polarization. inhibition, % at 3.39 µM. 340,000 compounds, 1.2% hits. AID 492953;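 active = inhibition above the mean of all tested compounds plus 3 SD, cut at about 24% in these data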
Large screens that a line does not name were inactive.

CCOc1ccc(NC(=O)CN(C)C(=O)CN2C(=O)NC3(CCCC3)C2=O)cc1OCC	pPAFAH FP inh 26
O=C(COc1ccccc1[N+](=O)[O-])OC1CCS(=O)(=O)C1 (stereo unspecified)	none
CC1(COS(N)(=O)=O)CCCCC1	PAFAH1B2 inh 35 (no result: ASAP1 GAP inh, ARFGAP1 inh)
CCOC(=O)c1c(NC(=O)/C=C/C(=O)O)sc(C)c1-c1ccc(F)cc1	pPAFAH FP inh 26
CC(C)C(=O)N1CCCC1(C)C(=O)N(C)Cc1cccc2ccccc12 (stereo unspecified)	none (no result: PAFAH2 inh, PAFAH1B3 FP inh, pPAFAH FP inh, PAFAH1B2 inh)
O=C(Nc1ccc(NS(=O)(=O)c2ccccc2)cc1)c1ccc(Cl)cc1	none
CC(=O)SCC(Cc1ccccc1)C(=O)NCC(=O)OCc1ccccc1 (stereo unspecified)	none (no result: PAFAH2 inh, ASAP1 GAP inh, PAFAH1B3 FP inh, ARFGAP1 inh, PAFAH1B2 inh)
NC(=O)c1ccc(NC(=O)COC(=O)C2(c3ccccc3F)CCCC2)cc1	PAFAH1B2 inh 27
O=C(O)C1=CC(=C(c2ccc(O)c(C(=O)O)c2)c2ccc(O)c(C(=O)O)c2)C=CC1=O	pPAFAH FP inh 66 (no result: PAFAH2 inh, ASAP1 GAP inh, PAFAH1B3 FP inh, ARFGAP1 inh, PAFAH1B2 inh)
Cc1csc(CNc2ncnc3ccc(-c4cccnc4)cc23)c1	none
O=C1C(=O)c2ccccc2C([O-])=C1[n+]1ccccc1	none
C[C@H](CO)N1C[C@H](C)[C@@H](CN(C)C(=O)Nc2ccc3c(c2)OCO3)Oc2ccc(NC(=O)CCC(F)(F)F)cc2C1=O	none
CC(=O)C(N=Nc1ccccc1)(Sc1nnc(-c2ccccc2)n1-c1ccccc1)C(=O)Nc1ccccc1 (stereo unspecified)	PAFAH1B2 inh 26
COc1cccc(C2CC(=O)Nc3cc4c(cc32)CCC4)c1 (stereo unspecified)	pPAFAH FP inh 32
COc1cc(-c2nc3ccc(C)cn3c2NCc2ccccc2)ccc1-c1cccc(Cl)c1	pPAFAH FP inh 30
Cc1cccc(NC(=O)CN2CCN(C(=O)c3cccc(-n4cnnn4)c3)CC2)c1C	none
CCCNC(=O)C1(C)CCN(C(=O)c2ccccc2OC)C1 (stereo unspecified)	none (no result: PAFAH2 inh, PAFAH1B3 FP inh, pPAFAH FP inh, PAFAH1B2 inh)
COC(=O)c1sc(-c2ccc(Cl)cc2)cc1NC(=O)/C=C/C(=O)O	PAFAH1B2 inh 27
COc1cc(S(=O)(=O)Nc2cccc(C)c2)ccc1NC(=O)c1ccncc1	pPAFAH FP inh 33
O=S1(=O)CCOC[C@H](CC2CCCCC2)N1Cc1ccc(Cl)cc1	PAFAH1B2 inh 29
Cc1ccc(NC(=O)CCC2CC(C)(C)OC2=O)cc1 (stereo unspecified)	none
Nc1nnc(CC(=O)N/N=C/c2cccc(OCCOc3ccccc3)c2)s1	none
CN1CCN(C2=C(Cl)C(=O)c3ccccc3C2=O)CC1	PAFAH2 inh 57, PAFAH1B3 FP inh 66, PAFAH1B2 inh 39 (no result: pPAFAH FP inh)
CC(C)C(NC(=O)CC12CC3CC(CC(C3)C1)C2)C(=O)O (stereo unspecified)	PAFAH1B2 inh 25
CCc1nc2c(OCC(=O)c3ccc(Cl)cc3Cl)cccn2c1N(C)C(=O)c1cccs1	none (no result: PAFAH2 inh, PAFAH1B3 FP inh, pPAFAH FP inh, PAFAH1B2 inh)
CCCCCCN(C(=O)CCCCCN1C(=O)NC(c2ccc(-c3ccccc3)cc2)C(C(=O)OCc2ccccc2)=C1C)C(C)C(=O)NCCCC (stereo unspecified)	pPAFAH FP inh 28 (no result: PAFAH2 inh, PAFAH1B3 FP inh, PAFAH1B2 inh)
O=C(COC(=O)c1ccc([N+](=O)[O-])o1)NCc1ccc2c(c1)OCO2	none
COc1ccccc1/C=C/C=N/Nc1cccc(C(=O)O)c1	none
Nc1[nH]c(C(=O)c2ccccc2)c(-c2ccccc2[N+](=O)[O-])c1C(=O)NCCc1c[nH]c2ccccc12	none (no result: PAFAH2 inh, PAFAH1B3 FP inh, pPAFAH FP inh, PAFAH1B2 inh)
O=C1C(Nc2ccccc2)=C(NS(=O)(=O)c2ccccc2)C(=O)c2ccccc21	none
COC(=O)c1sc(N)nc1CCNC(=O)OC(C)(C)C	none (no result: PAFAH2 inh, PAFAH1B3 FP inh, pPAFAH FP inh, PAFAH1B2 inh)
CC1CC1C(=O)OCC(=O)Nc1ccc2[nH]c(=O)[nH]c2c1 (stereo unspecified)	none
N#C/C(=C\c1ccc(O)c([N+](=O)[O-])c1)c1nc2ccccc2s1	PAFAH2 inh 44, PAFAH1B3 FP inh 31, PAFAH1B2 inh 30 (no result: pPAFAH FP inh)
Cc1ccc(-n2c(CCC(=O)O)ccc2-c2cccs2)cc1C	pPAFAH FP inh 29
COC(=O)c1ccccc1CSc1nsc(/C=C/N(C)C)c1C#N	pPAFAH FP inh 28 (no result: ASAP1 GAP inh, ARFGAP1 inh)
Oc1ccc(/C=N\Nc2cc(N3CCOCC3)nc(N3CCOCC3)n2)c(O)c1	none
CCN(c1cccc(C)c1)S(=O)(=O)c1ccc2c(c1)NC(=O)CS2	none
Cc1c(C(=O)OCC(=O)NCc2ccc3c(c2)OCO3)cccc1[N+](=O)[O-]	none
CC(=O)c1cccc(NC(=O)C(C)OC(=O)CCN=C2NS(=O)(=O)c3ccccc32)c1 (stereo unspecified)	PAFAH2 inh 106, PAFAH1B3 FP inh 86, PAFAH1B2 inh 106
C#CCN1CC(COc2ccccc2)Oc2cccc(Oc3ccc(C(C)C)cc3)c2S1(=O)=O (stereo unspecified)	none (no result: PAFAH2 inh, PAFAH1B3 FP inh, pPAFAH FP inh, PAFAH1B2 inh)
O=C(O)CN1C(=O)/C(=C2\C(=O)N(Cc3ccccc3Cl)c3ccccc32)SC1=S	PAFAH1B2 inh 26
C[C@@H]1CCCCO[C@@H](CN(C)C(=O)c2ccccc2)[C@@H](C)CN([C@H](C)CO)C(=O)c2cc(N(C)C)ccc2O1	none (no result: PAFAH2 inh, PAFAH1B3 FP inh, pPAFAH FP inh, PAFAH1B2 inh)
Cc1ccc(CSC2=Nc3sccc3C3=NC(=O)CN23)cc1	pPAFAH FP inh 27
Cc1ccc(CNC(=O)CCn2cc(-c3ccc(C)cc3)nc2-c2ccncc2)cc1	none
CC1(c2nnc(-c3ccc(F)cc3)o2)CC(c2cccnc2)=NO1 (stereo unspecified)	none
O=C(NNc1c2ccccc2nc2ccccc12)c1cccc(O)c1	pPAFAH FP inh 26
O=C(Oc1ccc(OC(=O)c2ccco2)c(S(=O)(=O)c2ccc(Br)cc2)c1)c1ccco1	PAFAH1B2 inh 45 (no result: ASAP1 GAP inh, ARFGAP1 inh)
O=C(O)CN1C(=O)C(=O)N(Cc2ccc(Cl)cc2Cl)C1=O	PAFAH1B2 inh 25
Cc1ccc(C)c(S(=O)(=O)N2CCN(C(=O)/C=C/c3ccco3)CC2)c1	pPAFAH FP inh 30
COc1cc(NC(=O)Nc2ccc(Cl)c(Cl)c2)c(C(=O)O)cc1OC	pPAFAH FP inh 30, PAFAH1B2 inh 25
COc1cc(/C=N/NC(=O)C(Cc2c[nH]c3ccccc23)NC(=O)OCC(C)C)cc([N+](=O)[O-])c1OCc1ccccc1 (stereo unspecified)	none
O=C(CN1CCN(S(=O)(=O)c2ccc(Br)s2)CC1)NC1CCCCC1	PAFAH1B2 inh 30 (no result: pPAFAH FP inh)
CCOc1cc(/C=C2\C(=O)N(c3cccc(C(=O)O)c3)N=C2C(F)(F)F)ccc1OCC(=O)Nc1ccccc1OC	pPAFAH FP inh 37 (no result: PAFAH2 inh, ASAP1 GAP inh, PAFAH1B3 FP inh, ARFGAP1 inh, PAFAH1B2 inh)
Cc1ccc(S(=O)(=O)N2CCOCC2)cc1NC(=O)CSc1nnc(COc2ccccc2F)n1N	none (no result: pPAFAH FP inh)
O=C(OC1CCCC1)c1ccc(Cl)cc1Cl	none (no result: pPAFAH FP inh)
O=C(COC(=O)c1cc(S(=O)(=O)N2CCCC2)ccc1O)Nc1ccccc1Br	PAFAH2 inh 49
Cc1nc(SCc2ccc(Br)cc2)[nH]c(=O)c1C	pPAFAH FP inh 34, PAFAH1B2 inh 74
O=C1c2cccc3c([N+](=O)[O-])ccc(c23)C(=O)N1c1nccs1	PAFAH1B3 FP inh 33
